IC50 data for 5 compounds are collected here from ChEMBL document CHEMBL3286189, “Discovery and SAR studies of a novel class of cytotoxic 1,4-disubstituted piperidines via Ugi reaction” (Eur J Med Chem, 2014).

Holding throughout (assay type): functional, cell-based
Assay [1] concerns CCRF-CEM. Description: Cytostatic activity against human CEM cells assessed as inhibition of cell proliferation after 72 hrs by coulter counting analysis. An outline of the steps:
(§1)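 Anti-proliferative screen in murine leukemia L1210, human T-lymphocyte CEM and human cervix carcinoma HeLa cultures. The value reported is the IC50, the concentration that inhibits cell proliferation by 50%.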

The subject of assay [2] is CAKI-1. Description: Cytostatic activity against human Caki1 cells assessed as inhibition of cell proliferation after 96 hrs by coulter counting analysis. The conditions noted are these: CAKI-1, 96 h. An outline of the steps:
(§2)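 Anti-proliferative testing extended to human kidney Caki-1 and human liver Huh-7 tumour cells. The value reported is the IC50, the concentration that inhibits tumour cell growth by 50%.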

The test system of assay [3] is HeLa. As to the kind of experiment: Cytostatic activity against human HeLa cells assessed as inhibition of cell proliferation after 72 hrs by coulter counting analysis. A digest of the protocol:
as §1

The subject of assay [4] is L1210. Description: Cytostatic activity against mouse L1210 cells assessed as inhibition of cell proliferation after 48 hrs by coulter counting analysis. A digest of the protocol:
as §1

Assay [5] relates to Huh-7. As to the kind of experiment: Cytostatic activity against human HuH7 cells assessed as inhibition of cell proliferation after 96 hrs by coulter counting analysis. The conditions noted are these: Huh-7, 96 h. An outline of the steps:
as §2

As a reminder, the IC50 is the concentration that gives 50% inhibition. Take `CC(C)(C)OC(=O)N[C@@H](Cc1c[nH]c2ccccc12)C(=O)N(Cc1ccccc1)C1(C(=O)NCc2ccccc2)CCN(Cc2ccccc2)CC1`: the IC50 in assay [1] (Homo sapiens, CCRF-CEM, 72 h) is 5.9 µM; in assay [2] it was 14 µM; in assay [3] (Homo sapiens, HeLa, 72 h), 5.9 µM; in assay [4] (Mus musculus, L1210, 48 h) it was 4.6 µM; in assay [5], 6.6 µM.

Regarding `CCC(C)N(C(=O)[C@H](CC(=O)OC)NC(=O)OCc1ccccc1)C1(C(=O)NCc2ccccc2)CCN(Cc2ccccc2)CC1` (stereo partly specified), the IC50 turned out to be 4.5 µM in assay [1] (Homo sapiens, CCRF-CEM, 72 h); 8.7 µM in assay [2]; 4.3 µM in assay [3] (Homo sapiens, HeLa, 72 h); 5.3 µM in assay [4] (Mus musculus, L1210, 48 h); 6.4 µM in assay [5].

In the case of `C=CCOC(=O)N1CCC(C(=O)NCc2ccccc2)(N(Cc2ccccc2)C(=O)[C@H](Cc2ccccc2)NC(=O)OC(C)(C)C)CC1`, the IC50 in assay [1] (Homo sapiens, CCRF-CEM, 72 h) turned out to be 4.7 µM; in assay [2] it was 12 µM; in assay [3] (Homo sapiens, HeLa, 72 h), 7 µM; in assay [4] (Mus musculus, L1210, 48 h) it was 4.2 µM; in assay [5] it was 8.1 µM.

With `COC(=O)C[C@H](NC(=O)OC(C)(C)C)C(=O)N(Cc1ccccc1)C1(C(=O)NCc2ccccc2)CCN(Cc2ccccc2)C1` (single isomer, unassigned; diastereomer 2), the IC50 in assay [1] (ccrf-cem) stood at 22 µM; in assay [3] (Homo sapiens, HeLa, 72 h), 18 µM; in assay [4] (l1210), 9 µM.

For the compound `COC(=O)C[C@H](NC(=O)OC(C)(C)C)C(=O)N(Cc1ccccc1)C1(C(=O)NCc2ccccc2)CCN(Cc2ccccc2)C1` (single isomer, unassigned; diastereomer-1), the IC50 worked out at 19 µM in assay [1] (Homo sapiens, CCRF-CEM, 72 h); 16 µM in assay [3] (hela); 6.2 µM in assay [4] (Mus musculus, L1210, 48 h).
